Reference: publication PMC6061410 (Clinical Drug Investigation, 2018)
“Also recorded” adds a separate entry of the source.

Test system: healthy young and healthy elderly subjects
Assay: Safety and tolerability
Type: in vivo, human
Outline: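 Adverse events were recorded by system organ class and preferred term in the treated set. This was 84 healthy young or elderly subjects randomised 3:1 to oral drug or placebo over 14 days, across seven ascending dose groups with a safety review before each escalation. Changes were assessed against the last pre-dose baseline measurement.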

C[C@@H](Oc1ccc(S(C)(=O)=O)cc1C(=O)N1C[C@@H]2C[C@]2(c2cc(C(F)(F)F)on2)C1)C(F)(F)F [BI 425809]
intensity of treatment-emergent AEs (all dose groups): mild-to-moderate; also recorded: mild or moderate | intensity of eye disorders (both age groups): mild | subjects who reported one or more AEs (elderly subjects receiving the active drug): 88.9% | subjects with drug-related AEs (elderly subjects who received BI 425809): 77.8% | Back pain (elderly, 25 mg QD): 1 (11.1) n (%) | Constipation (elderly, 25 mg QD): 0 (–) n (%) | Dizziness (elderly, 25 mg QD): 1 (11.1) n (%) | Eye disorders (elderly, 25 mg QD): 1 (11.1) n (%) | Folliculitis (elderly, 25 mg QD): 2 (22.2) n (%) | Gastrointestinal disorders (elderly, 25 mg QD): 6 (66.7) n (%) | General disorders and administration site conditions (elderly, 25 mg QD): 2 (22.2) n (%) | Hard faeces (elderly, 25 mg QD): 2 (22.2) n (%) | Headache (elderly, 25 mg QD): 1 (11.1) n (%) | Infections and infestations (elderly, 25 mg QD): 3 (33.3) n (%) | Injury, poisoning and procedural complications (elderly, 25 mg QD): 2 (22.2) n (%) | Musculoskeletal and connective tissue disorders (elderly, 25 mg QD): 1 (11.1) n (%) | Nasopharyngitis (elderly, 25 mg QD): 1 (11.1) n (%) | Nausea (elderly, 25 mg QD): 1 (11.1) n (%) | Nervous system disorder (elderly, 25 mg QD): 2 (22.2) n (%) | Psychiatric disorders (elderly, 25 mg QD): 2 (22.2) n (%) | Subjects with AEs leading to study discontinuation (elderly, 25 mg QD): 0 (–) n (%) | Subjects with investigator-defined drug-related AEs (elderly, 25 mg QD): 6 (66.7) n (%) | Total with AEs (elderly, 25 mg QD): 8 (88.9) n (%) | Venepuncture site haematoma (elderly, 25 mg QD): 1 (11.1) n (%) | Vomiting (elderly, 25 mg QD): 1 (11.1) n (%) | Back pain (elderly, 50 mg QD): 1 (11.1) n (%) | Constipation (elderly, 50 mg QD): 4 (44.4) n (%) | Dizziness (elderly, 50 mg QD): 2 (22.2) n (%) | Eye disorders (elderly, 50 mg QD): 1 (11.1) n (%) | Folliculitis (elderly, 50 mg QD): 1 (11.1) n (%) | Gastrointestinal disorders (elderly, 50 mg QD): 5 (55.6) n (%) | General disorders and administration site conditions (elderly, 50 mg QD): 4 (44.4) n (%) | Hard faeces (elderly, 50 mg QD): 0 (–) n (%) | Headache (elderly, 50 mg QD): 1 (11.1) n (%) | Infections and infestations (elderly, 50 mg QD): 3 (33.3) n (%) | Injury, poisoning and procedural complications (elderly, 50 mg QD): 0 (–) n (%) | Musculoskeletal and connective tissue disorders (elderly, 50 mg QD): 2 (22.2) n (%) | Nasopharyngitis (elderly, 50 mg QD): 1 (11.1) n (%) | Nausea (elderly, 50 mg QD): 1 (11.1) n (%) | Nervous system disorder (elderly, 50 mg QD): 3 (33.3) n (%) | Psychiatric disorders (elderly, 50 mg QD): 2 (22.2) n (%) | Subjects with AEs leading to study discontinuation (elderly, 50 mg QD): 1 (11.1) n (%) | Subjects with investigator-defined drug-related AEs (elderly, 50 mg QD): 8 (88.9) n (%) | Total with AEs (elderly, 50 mg QD): 8 (88.9) n (%) | Venepuncture site haematoma (elderly, 50 mg QD): 4 (44.4) n (%) | Vomiting (elderly, 50 mg QD): 1 (11.1) n (%) | Back pain (elderly, Total BI n = 18): 2 (11.1) n (%) | Constipation (elderly, Total BI n = 18): 4 (22.2) n (%) | Dizziness (elderly, Total BI n = 18): 3 (16.7) n (%) | Eye disorders (elderly, Total BI n = 18): 2 (11.1) n (%) | Folliculitis (elderly, Total BI n = 18): 3 (16.7) n (%) | Gastrointestinal disorders (elderly, Total BI n = 18): 11 (61.1) n (%) | General disorders and administration site conditions (elderly, Total BI n = 18): 6 (33.3) n (%) | Hard faeces (elderly, Total BI n = 18): 2 (11.1) n (%) | Headache (elderly, Total BI n = 18): 2 (11.1) n (%) | Infections and infestations (elderly, Total BI n = 18): 6 (33.3) n (%) | Injury, poisoning and procedural complications (elderly, Total BI n = 18): 2 (11.1) n (%) | Musculoskeletal and connective tissue disorders (elderly, Total BI n = 18): 3 (16.7) n (%) | Nasopharyngitis (elderly, Total BI n = 18): 2 (11.1) n (%) | Nausea (elderly, Total BI n = 18): 2 (11.1) n (%) | Nervous system disorder (elderly, Total BI n = 18): 5 (27.8) n (%) | Psychiatric disorders (elderly, Total BI n = 18): 4 (22.2) n (%) | Subjects with AEs leading to study discontinuation (elderly, Total BI n = 18): 1 (5.6) n (%) | Subjects with investigator-defined drug-related AEs (elderly, Total BI n = 18): 14 (77.8) n (%) | Total with AEs (elderly, Total BI n = 18): 16 (88.9) n (%) | Vomiting (elderly, Total BI n = 18): 2 (11.1) n (%) | dose dependency of AEs (frequency of subjects with drug-related AE across treatment groups): no dose dependency was observed; also recorded: not dose dependent | tolerability (multiple doses 10–75 mg QD or 75 mg BID (young), 25 or 50 mg QD (elderly)): generally well tolerated | serious AEs (part 1, all dose groups): no serious adverse events occurred; also recorded: no serious AEs were reported | subjects who experienced one or more AEs (young subjects, part 1, active-treatment arm): 66.7% | subjects with drug-related AEs (young subjects, part 1, receiving BI 425809): 60.0% | Dizziness (young, part 1, 10 mg QD): 1 (11.1) n (%) | Eye disorders (young, part 1, 10 mg QD): 0 (–) n (%) | Gastrointestinal disorders (young, part 1, 10 mg QD): 0 (–) n (%) | General disorders and administration site conditions (young, part 1, 10 mg QD): 0 (–) n (%) | Headache (young, part 1, 10 mg QD): 3 (33.3) n (%) | Infections and infestations (young, part 1, 10 mg QD): 1 (11.1) n (%) | Insomnia (young, part 1, 10 mg QD): 0 (–) n (%) | Musculoskeletal and connective tissue disorders (young, part 1, 10 mg QD): 1 (11.1) n (%) | Nasopharyngitis (young, part 1, 10 mg QD): 0 (–) n (%) | Nervous system disorder (young, part 1, 10 mg QD): 4 (44.4) n (%) | Ocular discomfort (young, part 1, 10 mg QD): 0 (–) n (%) | Psychiatric disorders (young, part 1, 10 mg QD): 0 (–) n (%) | Subjects with AEs leading to study discontinuation (young, part 1, 10 mg QD): 0 (–) n (%) | Subjects with investigator-defined drug-related AEs (young, part 1, 10 mg QD): 4 (44.4) n (%) | Total with AEs (young, part 1, 10 mg QD): 5 (55.6) n (%) | Vision blurred (young, part 1, 10 mg QD): 0 (–) n (%) | Dizziness (young, part 1, 25 mg QD): 0 (–) n (%) | Eye disorders (young, part 1, 25 mg QD): 2 (22.2) n (%)
